# Screens deposited in PubChem BioAssay by several laboratories.
# A selection: hits, their analogues and other compounds. The true share with any hit is near 6%.
# EphB4 ephrin blk: antagonists of human EphB4-ephrin-B2 interaction; 97,000 tested, 0.15% active; inhibition, % at 7 µM; P54760; EphB4 LBD / TNYL-RAW-Alexa532 peptide, fluorescence polarization; AID 720;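 active = inhibition above the screen-wide mean inhibition plus 3 SD, cut at about 15% in these data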;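 note: 0% = DMSO wells and 100% = excess unlabeled TNYL-RAW peptide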
# E coli WT exp: E. coli BW25113 growth inhibition, expanded screen; OD600 absorbance; growth inhibition, % at 100 µM; 98,000 tested, 0.15% active;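 active = growth inhibition above about 50% at one test dose, limit read from the data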;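 note: growth measured after 20 h incubation at 37 °C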
# PostGolgi ctrl: growth of the yeast control strain, post-Golgi counter-screen. efflux-deficient yeast background strain, growth absorbance A615, 16 h. inhibition, % at 10 µM. 98,000 tested, 5% active. AID 738
# PostGolgi yeast: growth inhibition of a yeast mutant, post-Golgi transport screen; post-Golgi transport phenotypic cell assay; inhibition, % at 10 µM; 98,000 tested, 0.9% active; AID 739;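 note: yeast cells grown in 1536-well plates; yeast grown about 18 h at 30C before absorbance read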
# Ecoli tolC: E. coli tolC mutant growth inhibition | 65,000 tested, 2.2% active | E. coli BW25113 tolC mutant growth, OD615 | growth inhibition, % at 10 µM (by protocol);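 active = growth inhibition at or above a cutoff equal to the mean over every tested compound plus 3 SD, cut at about 60% in these data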;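 note: growth measured after 20 h incubation at 37 °C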
#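 System: E. coli ΔtolC::kan strain BW25113; Buffer or medium: LB broth supplemented with 50 µg/mL kanamycin; Compound: 10 µM final, single dose; Incubation: bacterial growth with compound for 20 h at 37 °C; Signal: A615 absorbance measurement; Evaluation: growth inhibition in percent.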
# * = called active by the depositor; nt = no result given. Cut-off read from the data, not from the text of the source, unless noted: active = inhibition above about 30%; inactive = the rest.
SMILES,EphB4 ephrin blk,E coli WT exp,PostGolgi ctrl,PostGolgi yeast,Ecoli tolC
Cc1ccc2nc(SCC(=O)Nc3cc(C)on3)[nH]c2c1,-7,16,4,7,0
Cc1ccc(C(=O)C(NC(=O)c2ccco2)Nc2sc3c(c2C(N)=O)CCCC3)cc1 (centres undefined),3,nt,nt,nt,nt
CC(=O)Nc1cccc(N2C(=O)CCC2=O)c1,-5,1,38*,-11,nt
CCOC(=O)N1CCN(c2nc(N(c3ccccc3)c3ccccc3)nc(-n3ccnc3)n2)CC1,nt,nt,nt,nt,66*
COc1c(C)cccc1C(=O)Nc1cc(-c2nn3c(C)nnc3s2)ccc1C,-8,nt,nt,nt,-9
COc1cccc(N2C(=O)N(c3ccccc3Cl)C3CS(=O)(=O)CC32)c1 (centres undefined),4,4,-2,0,-20
O=C1CC(C(=O)N(c2cccc(F)c2)C(C(=O)NC2CCCC2)c2ccccn2)CS1 (centres undefined),1,-2,37*,4,-11
CCOC(=O)Cc1csc(NC(=S)NC(=O)c2ccc(F)cc2)n1,-2,-14,41*,4,nt
CCc1nnc(NC(=O)c2ccc3c(c2)C(=O)N(CC)C3=O)s1,1,nt,nt,nt,nt
CCOc1ccc(NC(=O)CSc2nc(C)c3c(c2C#N)CCCC3)cc1,-6,-4,2,-8,nt
O=C(C1CCN(S(=O)(=O)c2cccc3cccnc23)CC1)N1CCN(C2CCCC2)CC1,nt,nt,nt,nt,-7
COc1ccc(-c2[nH]c(-c3ccc4c(c3)OCO4)nc2-c2ccccc2)cc1,0,-8,34*,62*,nt
O=C(CCSc1nnc(-c2ccncc2)o1)Nc1ccc(Cl)cc1,3,-11,99*,102*,2
CC(=O)Nc1sc2c(c1C(=O)N1CCOCC1)CCCCC2,-9,5,-4,11,-13
CC(=O)Oc1ccc(NC(=O)CSc2ccccc2)cc1,2,6,37*,-8,-16
O=C(CSc1ncnc2sc3c(c12)CCCC3)c1ccco1,2,-7,46*,0,41
O=C(OCC(=O)N1CCCC1)c1cncc(Br)c1,2,1,-3,1,-13
CCN1CCN(Cc2nc3c(c(=O)[nH]c(=O)n3C)n2Cc2ccccc2Cl)CC1,-6,nt,nt,nt,-4
CC(=O)Oc1c(Cl)c(N2CCOCC2)c(OC(C)=O)c2ccccc12,nt,6,9,15,-1
CCOc1cc(/C=C(/C#N)c2ccc(F)cc2)ccc1OCc1ccc(C(=O)O)o1,nt,-10,2,10,82*
N/C(=N/O)c1nc(N2CCCC2)nc(N(c2ccccc2)c2ccccc2)n1,-3,-12,17,0,72*
CCc1ccc2[nH]c(=O)c(CN(Cc3ccccc3OC)C(=O)Nc3ccccc3OC)cc2c1,4,-15,45*,1,nt
Fc1cccc(Cl)c1CNCc1ccccc1Cl,12,10,9,-4,nt
CCOC(=O)Nc1oc2ccccc2c(=O)c1C,5,nt,nt,nt,nt
CC(C)CNC(=S)NC(=O)c1ccc([N+](=O)[O-])cc1,0,14,32*,-1,nt
SMILES,EphB4 ephrin blk,E coli WT exp,PostGolgi ctrl,PostGolgi yeast,Ecoli tolC
Cc1nn(Cc2cccc(C(=O)NC(C)c3ccc(C(C)(C)C)cc3)c2)c(C)c1[N+](=O)[O-] (centres undefined),1,-10,3,51*,nt
Cc1ccc(-c2csc3ncn(-n4c(C)ccc4C)c(=O)c23)o1,1,-9,4,-1,67*
COCCn1c(N)c(C(=O)NCc2cccs2)c2nc3ccccc3nc21,-3,0,32*,6,42
O=C(COc1ccccc1)Nc1cccc2c1CCCC2,4,-1,-6,5,nt
COc1ccc(O)c(CN2CCN(C/C=C/c3ccccc3)CC2)c1,nt,7,34*,42*,-2
Cc1c(Cl)cccc1-n1nnnc1-c1cccs1,nt,-11,17,2,0
COC(=O)C(C)N(C(=O)c1cccc(Cl)c1)c1c(C)cccc1C (centres undefined),-2,-16,7,-5,nt
Fc1ccc(-c2ccnc3nc(N4CCOCC4)nn23)cc1,0,1,5,-10,nt
O=C1c2ccccc2C(=O)N1CCCc1nc(-c2ccncc2)no1,-2,-6,36*,1,nt
Cc1ccc(S(=O)(=O)N2CCN(C(=O)N3CCOCC3)C2C(C)C)cc1 (centres undefined),10,-4,35*,4,-19
C/C(=N\NC(=S)Nc1cccc(C)c1)c1ccccc1,3,-15,33*,-1,nt
CC1Cc2ccccc2N1C(=O)COC(=O)c1ccc(S(=O)(=O)N(C)C)cc1 (centres undefined),-1,0,11,30*,-16
